pIC50, pKi: −log10 of the molar value.
Key:
[1] = biological target: T1, Urease subunit alpha/Urease subunit beta (Helicobacter pylori (strain ATCC 700392 / 26695) (Campylobacterpylori), UniProt P69996); assay: Inhibition of Helicobacter pylori ATCC 43504 urease-mediated ammonia production preincubated for 1.5 hrs by indophenol method
[2] = biological target: T1, Urease subunit alpha/Urease subunit beta; assay: Competitive inhibition of Helicobacter pylori ATCC 43504 urease using urea as substrate by Lineweaver-Burk/Dixon plot analysis
Outline: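 Crude urease from H. pylori ATCC 43504, grown 24 h at 37 °C under microaerobic conditions in Brucella broth with 10% heat-inactivated horse serum. Enzyme (10 U) was pre-incubated with inhibitor for 1.5 h at room temperature. Ammonia was read by the indophenol method while urea varied at several inhibitor levels. Ki came from a Lineweaver–Burk slope replot x-intercept or a Dixon plot intersection. Run in triplicate.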

[3] = biological target: Urease subunit alpha/Urease subunit beta (Helicobacter pylori (strain ATCC 700392 / 26695) (Campylobacterpylori)) (UniProt P69996+P14916); assay: Ratio of acetohydroxamic acid IC50 to compound IC50 for Helicobacter pylori ATCC 43504 urease
Urease subunit alpha/Urease subunit beta (Helicobacter pylori (strain ATCC 700392 / 26695) (Campylobacterpylori)), sequence (P14916 whole entry, looked up): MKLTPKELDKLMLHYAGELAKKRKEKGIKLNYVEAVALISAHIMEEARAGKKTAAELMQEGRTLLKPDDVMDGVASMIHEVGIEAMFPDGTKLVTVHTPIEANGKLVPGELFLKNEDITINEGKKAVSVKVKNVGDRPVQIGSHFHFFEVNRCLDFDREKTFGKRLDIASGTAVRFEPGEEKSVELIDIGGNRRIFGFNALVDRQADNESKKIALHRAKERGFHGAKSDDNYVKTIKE
Urease subunit alpha/Urease subunit beta (Helicobacter pylori (strain ATCC 700392 / 26695) (Campylobacterpylori)), sequence (P69996 whole entry, looked up): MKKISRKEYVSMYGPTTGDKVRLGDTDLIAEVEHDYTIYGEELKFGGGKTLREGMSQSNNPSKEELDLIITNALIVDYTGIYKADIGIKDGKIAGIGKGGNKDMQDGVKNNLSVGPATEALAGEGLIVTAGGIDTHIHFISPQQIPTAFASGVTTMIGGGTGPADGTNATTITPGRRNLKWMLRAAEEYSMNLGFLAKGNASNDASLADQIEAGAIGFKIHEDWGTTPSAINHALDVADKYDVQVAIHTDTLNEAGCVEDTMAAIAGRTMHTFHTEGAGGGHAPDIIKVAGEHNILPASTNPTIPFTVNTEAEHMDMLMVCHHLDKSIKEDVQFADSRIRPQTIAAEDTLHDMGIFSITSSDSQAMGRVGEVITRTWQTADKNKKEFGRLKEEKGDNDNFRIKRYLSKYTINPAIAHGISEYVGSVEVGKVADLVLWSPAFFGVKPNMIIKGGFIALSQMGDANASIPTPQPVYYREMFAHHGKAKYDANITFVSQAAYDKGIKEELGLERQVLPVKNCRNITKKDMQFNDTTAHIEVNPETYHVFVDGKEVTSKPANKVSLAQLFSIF

T1 sequence (P69996 whole entry): as the sequence (P69996 whole entry, looked up) above
T1 sequence (P14916 whole entry, further chain): as the sequence (P14916 whole entry, looked up) above

SMILES	pIC50 [1]	pKi [2]	Ratio IC50 [3]
O=c1cc(-c2ccc(O)cc2)oc2cc(O)cc(O)c12 [APIGENIN]	3.86	–	–
Oc1ccc(C2=COc3c(ccc(O)c3O)C2)cc1	6.07	6.19	20
O=c1c(-c2ccc(O)cc2)coc2cc(O)ccc12 [DAIDZEIN]	3.25	–	–
Oc1cc2c(c(O)c1O)C=CC(c1ccccc1)O2 (stereo not given)	4.66	–	–
COc1ccc(C(C)C(=O)c2ccc(O)cc2O)cc1 (stereo not given)	2.98	–	–
COc1ccc(C2=COc3cc(O)ccc3C2)cc1	4.06	–	–
COc1ccc(-c2coc3cc(OC)ccc3c2=O)cc1	2.45	–	–
COc1ccc(C2COc3cc(OC)ccc3C2O)cc1 (stereo not given)	2.41	–	–
COc1cc(O)c(C(=O)CCc2ccccc2)c(OC)c1	2.78	–	–
COc1ccc(C2C=Cc3c(OC)c(OC)c(OC)c(OC)c3O2)cc1 (stereo not given)	2.38	–	–
COc1ccc(-c2coc3cc(O)ccc3c2=O)cc1 [FORMONONETIN]	2.70	–	–
COc1ccc(C2CC(O)c3c(OC)c(OC)c(OC)c(OC)c3O2)cc1 (stereo not given)	2.31	–	–
COc1ccc(-c2cc(=O)c3c(OC)c(OC)c(OC)c(OC)c3o2)cc1 [TANGERETIN]	2.33	–	–
O=c1c(O)c(-c2ccc(O)c(O)c2)oc2cc(O)cc(O)c12 [QUERCETIN]	4.96	–	–
COc1ccc(C2COc3cc(O)ccc3C2)cc1 (stereo not given)	3.45	–	–
Oc1cc(O)c2c(c1)OC(c1ccc(O)c(O)c1)C=C2 (stereo not given)	5.35	–	–
COc1ccc(C2=CCc3c(OC)c(OC)c(OC)c(OC)c3O2)cc1	2.42	–	–
O=c1cc(-c2ccccc2)oc2cc(O)c(O)c(O)c12 [BAICALEIN]	3.54	–	–
COc1ccc(C(C)C(=O)c2ccc(OC)cc2O)cc1 (stereo not given)	2.66	–	–
COc1ccc(C2COc3cc(OC)ccc3C2)cc1 (stereo not given)	2.75	–	–
Oc1cc(O)c2c(c1)OC(c1ccccc1)C=C2 (stereo not given)	4.48	–	–
COc1cc(O)c(C(=O)/C=C/c2ccccc2)c(OC)c1 [FLAVOKAWAIN B]	2.91	–	–
COc1cc(OC)c2c(=O)cc(-c3ccccc3)oc2c1 [CHRYSIN DIMETHYL ETHER]	2.66	–	–
COc1cc(O)c(C(=O)CCc2ccccc2)c(O)c1	3.01	–	–
Oc1ccc(C2COc3cc(O)ccc3C2)cc1 (stereo not given)	4.03	–	–
O=C1CC(c2ccc(O)cc2)Oc2cc(O)cc(O)c21 (stereo not given)	3.48	–	–
O=c1cc(-c2ccc(O)c(O)c2)oc2cc(O)cc(O)c12 [LUTEOLIN]	4.45	–	–
O=c1cc(-c2ccccc2)oc2cc(O)cc(O)c12 [CHRYSIN]	3.52	–	–
